Screening data deposited in PubChem BioAssay by Broad Institute.
A selection: hits, their analogues and other compounds. The true share with any hit is near 5.8%.
IDH1 R132H inh – IDH1 R132H (human) inhibition | O75874 | IDH1 R132H reductase, diaphorase/resazurin fluorescence, 60 min | inhibition, % at 10 µM | hit rate 0.18% among 70,000; in the data active = inhibition above about 34%;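 note: 0% = DMSO and 100% = no enzyme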
T cruzi growth – T. cruzi proliferation inhibition. hit rate 5.9% among 77,000. T. cruzi beta-gal in NIH3T3, GalScreen luminescence, 90 h. AID 624255. inhibition, % at 8.34 µM;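 active = mean inhibition above about 93%, with at least 55% of replicates each passing it, limit read from the data, passing the limit was not always enough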
Pf Dd2 growth – blocks growth of Plasmodium falciparum Dd2 parasites; AID 1159554; P. falciparum Dd2 growth, SYBR Green, 72 h; stronger effect = lower value; activity change, % at 10 µM; hit rate 2.3% among 94,000; in the data active = activity change below about -80%
KDM4C inh – inhibitors of human demethylase GASC-1 KDM4C; inhibition, % at 12.5 µM; GST-KDM4C 2-372, H3K9me3 peptide, LANCE TR-FRET; Q9H3R0; hit rate 0.15% among 96,000;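 active = mean replicate inhibition above about 25%, with at least 55% of replicates also reaching it, limit read from the data, passing the limit was not always enough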
Target sequence (Q9H3R0 2-372 limits assumed): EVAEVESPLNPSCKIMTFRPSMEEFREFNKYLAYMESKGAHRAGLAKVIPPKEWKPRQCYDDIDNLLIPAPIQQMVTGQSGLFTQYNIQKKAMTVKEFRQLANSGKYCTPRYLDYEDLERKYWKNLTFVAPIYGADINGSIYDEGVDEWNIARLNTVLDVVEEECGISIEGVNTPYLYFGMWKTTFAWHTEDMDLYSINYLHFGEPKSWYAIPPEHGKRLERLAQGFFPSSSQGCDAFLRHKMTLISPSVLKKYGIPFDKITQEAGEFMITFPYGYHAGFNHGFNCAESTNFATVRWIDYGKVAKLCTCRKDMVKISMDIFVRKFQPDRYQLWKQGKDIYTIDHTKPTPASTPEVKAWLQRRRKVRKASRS
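Material: GST-tagged GASC-1 (JMJD2C) catalytic fragment, aa 2-372. Input: enzyme final amount 10 nM. Medium: HEPES buffer, pH 7.5, plus ascorbate. Reagent: H3K9me3 peptide substrate, Fe(II), 2-oxoglutarate. Doses: single dose. Times: reaction 30 min RT, detection step 1 h RT. Measured by: LANCE TR-FRET. Evaluation: Fall in 671/618 emission ratio as inhibition.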
Active calls of the source: *; ! = not confirmed by another sample.

Screening COc1ccc(NC(=O)N(C)C[C@H]2OCCCC[C@H](C)Oc3ccc(NC(=O)c4ccccc4)cc3C(=O)N([C@@H](C)CO)C[C@@H]2C)cc1 returned IDH1 R132H inh -1, T cruzi growth 27, Pf Dd2 growth -70 and KDM4C inh -2.
`C[C@@H]1CN([C@H](C)CO)C(=O)Cc2cc(NC(=O)Nc3ccc(F)cc3)ccc2O[C@@H]1CN(C)Cc1ccncc1` gave IDH1 R132H inh 21, T cruzi growth 29 and Pf Dd2 growth 4.
For C[C@@H]1CN([C@@H](C)CO)C(=O)c2cc(NC(=O)CCCCCC(=O)Nc3ccccc3N)ccc2O[C@@H](C)CCCCO[C@@H]1CN(C)C(=O)Nc1ccc(C(F)(F)F)cc1 the results were T cruzi growth 72, Pf Dd2 growth -82* and KDM4C inh 0.
Screening C[C@@H]1CN([C@@H](C)CO)C(=O)Cc2cc(NS(=O)(=O)c3ccccc3)ccc2O[C@@H]1CN(C)Cc1ccc(C(=O)Nc2ccccc2N)cc1 returned IDH1 R132H inh 0, T cruzi growth 42, Pf Dd2 growth -88* and KDM4C inh -2.
Cc1ccccc1S(=O)(=O)N1CC[C@@H]2[C@H]1c1cc(Br)ccc1N(C)[C@H]2CO was read as T cruzi growth 76, Pf Dd2 growth -25 and KDM4C inh 0.
C[C@@H]1CN([C@H](C)CO)C(=O)c2c(c3ccccc3n2C)-c2ccccc2CO[C@H]1CN(C)C(=O)[C@H](C)c1ccccc1 was read as Pf Dd2 growth -84* and KDM4C inh -1.
`C[C@@H]1CN([C@@H](C)CO)C(=O)c2cc(NC(=O)Nc3cccc4ccccc34)ccc2O[C@@H](C)CCCCO[C@@H]1CN(C)C(=O)c1ccccc1` gave T cruzi growth -3, Pf Dd2 growth -44 and KDM4C inh 4.
`O=C(c1cccc(F)c1)N1CCCCN2[C@@H](CO)[C@@H](c3ccc(-c4ccc(F)cc4)cc3)[C@@H]2C1` gave T cruzi growth 67 and Pf Dd2 growth -21.
Screening C/C=C/c1cnc2c(c1)C(=O)N([C@@H](C)CO)C[C@H](C)[C@@H](CN(C)Cc1cncnc1)O2 returned IDH1 R132H inh 1, Pf Dd2 growth 50 and KDM4C inh 0.
O=C(C[C@@H]1CC[C@@H]2[C@H](COC[C@@H](O)CN2Cc2ccccc2F)O1)NCc1ccccc1F was read as T cruzi growth 4, Pf Dd2 growth -8 and KDM4C inh 0.
COc1ccc2c3c(n(C)c2c1)[C@@H](CO)N(C(=O)c1cccc(F)c1)CC31CCN(C(=O)c2cccc(F)c2)CC1 was read as Pf Dd2 growth -68 and KDM4C inh 0.
Screening CCCNC(=O)[C@H]1[C@H](CO)[C@H]2Cn3c(ccc(-c4cccc(OC)c4)c3=O)[C@@H]1N2CCC returned T cruzi growth 79, Pf Dd2 growth 0 and KDM4C inh -1.
`COc1ccc2c3c([nH]c2c1)[C@H](CO)N(Cc1cccc(F)c1)CC31CN(CC2CC2)C1` gave Pf Dd2 growth -85* and KDM4C inh 0.
Screening COc1cccc(S(=O)(=O)Nc2ccc3c(c2)[C@@H]2C[C@@H](CC(=O)N[C@@H](C)c4ccccc4)O[C@H](CO)[C@@H]2O3)c1 returned IDH1 R132H inh -1, Pf Dd2 growth -7 and KDM4C inh -2.
For O=C(C1CC1)N1CCCCN2[C@@H](CO)[C@H](c3ccc(C#CC4CCCC4)cc3)[C@@H]2C1 the results were T cruzi growth 95, Pf Dd2 growth 3 and KDM4C inh -1.
For CN1C[C@@H]2[C@H](c3ccccc31)[C@H](CO)N2C(=O)Nc1cccc(F)c1 the results were T cruzi growth 50, Pf Dd2 growth -14 and KDM4C inh 0.
For C[C@@H]1CCCCO[C@@H](CN(C)Cc2ccc(Cl)c(Cl)c2)[C@H](C)CN([C@H](C)CO)C(=O)c2cc(NC(=O)C3CCCCC3)ccc2O1 the results were IDH1 R132H inh 0, T cruzi growth 84, Pf Dd2 growth -83* and KDM4C inh 2.
For CCc1nc(SCC(=O)Nc2c(C)cc(C)cc2[N+](=O)[O-])n[nH]1 the results were IDH1 R132H inh 1.
Screening C[C@@H]1CN([C@H](C)CO)C(=O)c2cc(NC(=O)Nc3ccccc3)ccc2O[C@@H]1CN(C)Cc1ccc(C(=O)Nc2ccccc2N)cc1 returned T cruzi growth 36, Pf Dd2 growth -85* and KDM4C inh -2.
For COCC(=O)N1[C@H](C#N)[C@H](c2ccccc2)[C@H]1CO the results were T cruzi growth 86, Pf Dd2 growth 14 and KDM4C inh -6.
Screening O=c1ccc2ccc(Oc3ncnc4scc(-c5ccc(F)cc5)c34)cc2o1 returned IDH1 R132H inh 1.
For C[C@@H]1CCCCO[C@H](CN(C)Cc2ccc(C(F)(F)F)cc2)[C@@H](C)CN([C@@H](C)CO)C(=O)c2cc(NC(=O)Cc3ccccc3)ccc2O1 the results were T cruzi growth 6, Pf Dd2 growth -89* and KDM4C inh -1.
`CNC[C@H]1Oc2ccc(NS(=O)(=O)c3ccc(C)cc3)cc2C(=O)N([C@H](C)CO)C[C@@H]1C` gave Pf Dd2 growth 3 and KDM4C inh -1.
C(=C\c1ccc(C2[C@@H]3CN(Cc4nccs4)C[C@H]2N3)cc1)/c1ccccc1 (some centres not stated) was read as Pf Dd2 growth -88*! and KDM4C inh -2.
Screening Cc1cccc(-n2c3c(c(=O)[nH]c2=S)C(NC(=O)CN2CCCC2=O)(C(F)(F)F)C(=O)N3)c1 (configuration not stated) returned IDH1 R132H inh 7.
`C[C@@H]1CN([C@@H](C)CO)S(=O)(=O)c2ccc(-c3ccc(C(=O)N(C)C)cc3)cc2O[C@H]1CN(C)Cc1ccc2c(c1)OCO2` gave Pf Dd2 growth -84* and KDM4C inh -1.
Screening CC(C)(C)[S@](=O)N1Cc2cc(C(=O)NC3CCC3)nc(-c3cccc(Br)c3)c2[C@@H]1CCO returned Pf Dd2 growth -85* and KDM4C inh -2.
`COc1ccc(CN(C)C[C@H]2OCCCC[C@H](C)Oc3ccc(NC(=O)Nc4ccc(F)cc4)cc3C(=O)N([C@@H](C)CO)C[C@H]2C)cc1` gave IDH1 R132H inh 1, T cruzi growth 76, Pf Dd2 growth -83* and KDM4C inh 9.
C[C@@H]1CN([C@H](C)CO)C(=O)c2cc(NC(=O)C3CCCCC3)ccc2O[C@@H](C)CCCCO[C@@H]1CN(C)S(=O)(=O)c1cccs1 was read as T cruzi growth 34, Pf Dd2 growth -84* and KDM4C inh -2.
`C[C@@H]1CN([C@@H](C)CO)C(=O)c2cc(C3=CCCC3)cnc2O[C@@H]1CN(C)C` gave IDH1 R132H inh -1, T cruzi growth 26, Pf Dd2 growth 46 and KDM4C inh 20.
For COc1ccc2c3c(n(C)c2c1)[C@H](CO)N(C(=O)Nc1ccc(F)cc1)CC31CN(Cc2cccnc2)C1 the results were Pf Dd2 growth -89* and KDM4C inh 1.
